Results as given in publication PMC2849726 (Journal of medicinal chemistry, 2010).
Converted amounts (≈) assume the structure as drawn. “Also recorded” adds a separate entry of the source.

Experiments:
[1] = system: SK-BR-3 (estrogen receptor negative, HER2 over-expressing luminal-like breast cancer); experiment: Cell growth inhibition assay; type: cell-based, human
Outline: (§1)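 Cells were grown in RPMI-1640 with 10% FBS and antibiotics at 37 °C in 5% CO2. Freshly trypsinized cells were seeded and test compound added from DMSO-diluted stock, then incubated 72 h after attachment. Cells were fixed with 10% TCA and stained 10 min with 0.4% SRB in 1% HOAc. Bound dye was dissolved in 10 mM trizma base and A515 read. ED50 is the concentration giving 50% reduction in net protein increase versus control, averaged over at least three independent determinations.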

[2] = system: MCF-7 (estrogen receptor positive luminal-like breast cancer); experiment: Cell growth inhibition assay; type: cell-based, human
Outline: as §1

[3] = system: ER+ and HER2++ breast cancer cells; conditions: more selective than TAM; cited from earlier work
[4] = system: ZR-75-1 (estrogen receptor positive, HER2 over-expressing luminal-like breast cancer); experiment: Cell growth inhibition assay; type: cell-based, human; conditions: for IC50: Homo sapiens, ZR-75-1, read-out: IC50 against the ZR-75-1 cell lines
Outline: as §1

ZR-75-1 xenograft = experiment: Antitumor activity in vivo, ZR-75-1 xenograft; parameters: species or system SCID mice; conditions: 10 mg/kg i.p. qod to end
Outline: (§2)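 Human tumour cells were grown in RPMI 1640 with 10% heat-inactivated FBS, 2 mM glutamine and antibiotics, harvested in log phase and resuspended in PBS at 5 × 10^7 cells/mL. 1 × 10^7 cells were given s.c. in the right flank. Test compound was dosed i.p. at 10 mg/kg qod to end in 4% benzyl alcohol/6% cremophor/90% D5W. Controls were vehicle i.p. qod and paclitaxel 20 mg/kg i.p. q4d × 5. Caliper tumour volume = w²×l/2. %TGD was calculated from mean time to endpoint, with logrank P ≤ 0.05. At least five animals per group.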

[5] = system: SK-BR-3 (estrogen receptor negative, HER2 over-expressing luminal-like breast cancer); conditions: cited from earlier work
[6] = system: MCF-7 (estrogen receptor positive luminal-like breast cancer); conditions: cited from earlier work
[7] = system: mammary gland side branching; experiment: Preliminary in vivo evaluation, mammary gland side branching; conditions: BRCA1/p53 and wild-type mice, unpublished data
CK2α1 = CK2α1 (Homo sapiens, UniProt P68400); experiment: Kinases inhibition assay, CK2α1; type: biochemical; conditions: preliminary, Table 3 in supporting information
Chain of CK2α1 (P68400 whole entry): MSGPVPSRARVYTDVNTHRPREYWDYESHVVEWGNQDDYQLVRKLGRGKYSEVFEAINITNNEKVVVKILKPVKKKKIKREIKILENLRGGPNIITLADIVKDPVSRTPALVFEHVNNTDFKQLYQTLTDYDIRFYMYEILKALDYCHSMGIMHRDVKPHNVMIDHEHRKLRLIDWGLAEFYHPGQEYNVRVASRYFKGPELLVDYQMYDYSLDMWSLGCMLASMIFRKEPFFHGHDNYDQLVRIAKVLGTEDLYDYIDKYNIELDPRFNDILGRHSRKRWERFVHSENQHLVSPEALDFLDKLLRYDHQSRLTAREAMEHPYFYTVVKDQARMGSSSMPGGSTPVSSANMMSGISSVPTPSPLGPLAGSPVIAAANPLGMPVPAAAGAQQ

ABL = ABL (Homo sapiens, UniProt P00519); experiment: Kinases inhibition assay, ABL; type: biochemical; conditions: preliminary, Table 3 in supporting information
Chain of ABL (P00519 whole entry, species assumed): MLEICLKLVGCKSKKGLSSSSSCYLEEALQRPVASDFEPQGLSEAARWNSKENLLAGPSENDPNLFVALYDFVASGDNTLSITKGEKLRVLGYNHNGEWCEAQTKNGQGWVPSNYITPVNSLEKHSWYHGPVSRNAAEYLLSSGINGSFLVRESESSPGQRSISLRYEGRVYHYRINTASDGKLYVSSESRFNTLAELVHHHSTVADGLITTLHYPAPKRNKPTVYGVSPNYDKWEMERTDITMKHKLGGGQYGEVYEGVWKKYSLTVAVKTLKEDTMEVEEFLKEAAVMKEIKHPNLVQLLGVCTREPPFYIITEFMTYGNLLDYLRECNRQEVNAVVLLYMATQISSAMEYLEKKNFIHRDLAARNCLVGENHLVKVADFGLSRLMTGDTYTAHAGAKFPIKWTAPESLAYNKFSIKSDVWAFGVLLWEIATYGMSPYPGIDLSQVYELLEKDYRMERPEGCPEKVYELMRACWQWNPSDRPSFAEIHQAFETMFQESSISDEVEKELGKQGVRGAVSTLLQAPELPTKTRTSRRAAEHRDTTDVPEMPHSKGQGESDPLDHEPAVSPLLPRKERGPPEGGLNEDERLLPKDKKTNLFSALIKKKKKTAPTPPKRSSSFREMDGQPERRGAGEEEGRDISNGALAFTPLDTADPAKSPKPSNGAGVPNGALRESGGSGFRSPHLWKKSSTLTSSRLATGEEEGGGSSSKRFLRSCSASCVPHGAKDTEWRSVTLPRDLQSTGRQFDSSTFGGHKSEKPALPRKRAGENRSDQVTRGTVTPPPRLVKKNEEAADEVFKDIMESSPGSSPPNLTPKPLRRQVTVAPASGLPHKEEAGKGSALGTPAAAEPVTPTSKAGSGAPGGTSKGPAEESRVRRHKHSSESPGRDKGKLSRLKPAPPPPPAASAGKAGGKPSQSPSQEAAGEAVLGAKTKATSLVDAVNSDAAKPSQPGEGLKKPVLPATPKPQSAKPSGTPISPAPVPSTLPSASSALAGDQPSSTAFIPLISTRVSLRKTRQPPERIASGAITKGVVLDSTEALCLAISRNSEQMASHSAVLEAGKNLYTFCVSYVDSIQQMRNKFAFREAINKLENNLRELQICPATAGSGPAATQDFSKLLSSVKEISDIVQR

MDA-MB-231 xenograft = experiment: Antitumor activity in vivo, MDA-MB-231 xenograft; parameters: species or system SCID mice; conditions: 10 mg/kg i.p. qod to end
Outline: as §2

PC-3 xenograft = experiment: Antitumor activity in vivo, PC-3 xenograft; parameters: species or system SCID mice; conditions: 10 mg/kg i.p. qod to end
Outline: as §2

AKT1 = AKT1 (Homo sapiens, UniProt P31749); experiment: Kinases inhibition assay, AKT1; type: biochemical; conditions: preliminary, Table 3 in supporting information
Chain of AKT1 (P31749 whole entry, species assumed): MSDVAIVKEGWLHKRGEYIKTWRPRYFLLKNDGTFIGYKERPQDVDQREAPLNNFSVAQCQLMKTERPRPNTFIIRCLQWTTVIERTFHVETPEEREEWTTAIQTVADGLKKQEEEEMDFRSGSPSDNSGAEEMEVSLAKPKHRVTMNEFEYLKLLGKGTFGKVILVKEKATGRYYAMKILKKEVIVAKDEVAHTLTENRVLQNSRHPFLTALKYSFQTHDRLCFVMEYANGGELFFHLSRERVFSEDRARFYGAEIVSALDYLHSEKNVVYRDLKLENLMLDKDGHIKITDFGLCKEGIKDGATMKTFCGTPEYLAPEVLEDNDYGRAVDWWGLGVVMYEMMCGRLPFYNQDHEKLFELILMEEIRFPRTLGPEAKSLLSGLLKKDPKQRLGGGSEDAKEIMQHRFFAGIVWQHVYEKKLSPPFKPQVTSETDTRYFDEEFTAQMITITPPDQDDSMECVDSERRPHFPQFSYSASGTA

[8] = system: human breast cancer cell lines; experiment: Cell line panel; type: cell-based; conditions: total 29 cell lines, unpublished data

## Cc1ccc2c(=O)oc3c4ccccc4ccc3c2c1 [Compound 58, 9-Methyl-6H-dibenzo[c,h]chromen-6-one]
[1]; only SK-BR-3 tested
  anti-breast cancer activity (in words): inactive

## CCc1cccc2c1ccc1c3oc(C)cc3c(=O)oc21 [Compound 51, 6-Ethyl-2-methyl-11H-benzo[h]furo[3,2-c]chromen-11-one]
[2]
  activity against MCF-7 (in words): completely inactive

## Cc1cccc2c1ccc1c3occ(C)c3c(=O)oc21 [Compound 1, Neo-tanshinlactone]
[3]
  selectivity relative to TAM: 20 fold

## Cc1coc2c1c(=O)oc1c3cccc(C(C)Br)c3ccc21 (stereo not drawn) [Compound 24, 6-(1-Bromoethyl)-1-methyl-11H-benzo[h]furo[3,2-c]chromen-11-one]
[1]
  potency relative to 1 against SK-BR-3: two- to three-fold more potent than 1
[4]
  potency relative to 1 against ZR-75-1: two- to three-fold more potent than 1

## CCc1cccc2c1ccc1c3occ(C)c3c(=O)oc21 [Compound 2]
ZR-75-1 xenograft
  ZR-75-1 tumor xenograft growth (in words): potent activity; also recorded: significant reduction in growth
[5]
  activity relative to 1 against SK-BR-3: about twice as active
[6]
  activity relative to 1 against MCF-7: about twice as active
[7]
  mammary gland side branching (in words): dramatically reduced
CK2α1
  suppression of CK2α1 (in words): significantly suppressed
ABL
  suppression of ABL (in words): significantly suppressed
MDA-MB-231 xenograft
  effect on MDA-MB-231 xenograft (in words): no effect
PC-3 xenograft
  effect on PC-3 xenograft (in words): no effect
AKT1
  suppression of AKT1 (in words): significantly suppressed
[8]
  share of human breast cancer cell lines against which effective: approximately 40%

## COc1cccc2c1ccc1c3occ(C)c3c(=O)oc21 [Compound 21, 6-Methoxy-1-methyl-11H-benzo[h]furo[3,2-c]chromen-11-one]
[4]; more active against ZR-75-1 than MCF-7
  ZR-75-1/MCF-7 selectivity ratio: 23 fold

## Cc1coc2c1c(=O)oc1c3cccc(C(C)C)c3ccc21 [Compound 19, 6-Isopropyl-1-methyl-11H-benzo[h]furo[3,2-c]chromen-11-one]
[4]
  ZR-75-1/SK-BR-3 selectivity ratio: tenfold
  IC50: 0.3 µg/mL (≈ 1.03 µM)

## CCCc1cccc2c1ccc1c3occ(C)c3c(=O)oc21 [Compound 20, 1-Methyl-6-propyl-11H-benzo[h]furo[3,2-c]chromen-11-one]
[1]
  SK-BR-3/MCF-7 selectivity ratio: approximately 12 fold
[4]
  ZR-75-1/SK-BR-3 selectivity ratio: threefold
  IC50: 0.2 µg/mL (≈ 0.684 µM)
